# From ChEMBL document CHEMBL1138475, “Conformationally constrained fatty acid ethanolamides as cannabinoid and vanilloid receptor probes” (J Med Chem, 2009)
# pEC50, pKi: −log10 of the molar value.
# Legend:
# [1] = target: T1, Transient receptor potential cation channel subfamily V member 1 (Homo sapiens, UniProt Q8NER1); experiment: Agonist activity at human recombinant TRPV1 expressed in HEK293 cells assessed as increase in intracellular calcium level; assay type: functional, cell-based
# Outline: (§1)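 Stably transfected HEK-293 cells loaded 1 h at 25 °C with 4 µM Fluo-4 AM, washed, resuspended in Tyrode's buffer pH 7.4. Efficacy relative to 4 µM ionomycin. EC50 is the concentration giving half-maximal [Ca2+]i rise, by sigmoidal fit. At least triplicate.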
# Cannabinoid receptor 2 = Cannabinoid receptor 2 (Homo sapiens, UniProt P34972); experiment: Displacement of [3H]CP-55940 from human recombinant CB2 receptor expressed in HEK293 cell membrane; assay type: cell membranes
# Cannabinoid receptor 2, sequence (P34972 whole entry): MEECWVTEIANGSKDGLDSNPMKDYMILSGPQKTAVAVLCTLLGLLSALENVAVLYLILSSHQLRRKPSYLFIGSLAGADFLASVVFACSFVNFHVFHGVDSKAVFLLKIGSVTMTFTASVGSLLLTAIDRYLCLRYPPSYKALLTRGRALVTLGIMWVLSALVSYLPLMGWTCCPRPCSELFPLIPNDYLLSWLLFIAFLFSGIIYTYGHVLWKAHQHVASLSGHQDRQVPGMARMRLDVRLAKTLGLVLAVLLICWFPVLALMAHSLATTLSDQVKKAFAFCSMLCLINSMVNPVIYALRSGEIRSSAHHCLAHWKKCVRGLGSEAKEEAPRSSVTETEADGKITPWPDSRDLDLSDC
# Cannabinoid receptor 1 [2] = target: Cannabinoid receptor 1 (Homo sapiens, UniProt P21554); experiment: Displacement of [3H]CP-55940 from human recombinant CB1 receptor expressed in HEK293 cell membrane; assay type: cell membranes
# Cannabinoid receptor 1 (Homo sapiens, UniProt P21554), sequence (P21554 whole entry): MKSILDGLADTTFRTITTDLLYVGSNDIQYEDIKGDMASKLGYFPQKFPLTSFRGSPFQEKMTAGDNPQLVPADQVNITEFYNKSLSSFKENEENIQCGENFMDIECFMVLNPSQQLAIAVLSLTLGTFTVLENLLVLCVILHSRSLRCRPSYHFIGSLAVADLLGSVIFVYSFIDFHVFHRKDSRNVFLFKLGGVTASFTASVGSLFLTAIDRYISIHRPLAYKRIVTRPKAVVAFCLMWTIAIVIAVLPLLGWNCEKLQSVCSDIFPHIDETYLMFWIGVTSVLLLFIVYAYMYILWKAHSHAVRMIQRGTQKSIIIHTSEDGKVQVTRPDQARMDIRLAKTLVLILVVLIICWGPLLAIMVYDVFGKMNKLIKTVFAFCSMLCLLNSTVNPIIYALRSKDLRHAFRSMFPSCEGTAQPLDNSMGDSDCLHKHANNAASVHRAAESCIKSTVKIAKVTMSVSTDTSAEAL
# [3] = target: T1, Transient receptor potential cation channel subfamily V member 1; experiment: Agonist activity at human recombinant TRPV1 expressed in HEK293 cells assessed as increase in intracellular calcium level relative to ionomycin; assay type: functional, cell-based
# Outline: as §1, with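 “7.4. Fluorescence (ex 488/em 516 nm) read at 25 °C with stirring, before and after compound at various concentrations.” for “7.4.”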
# Cannabinoid receptor 1 [4] = target: Cannabinoid receptor 1 (Mus musculus, UniProt P47746); experiment: Agonist activity at CB1 receptor expressed in mouse brain membrane by [35S]GTPgammaS binding assay; assay type: functional, cell membranes
# Cannabinoid receptor 1 (Mus musculus, UniProt P47746), sequence (P47746 whole entry): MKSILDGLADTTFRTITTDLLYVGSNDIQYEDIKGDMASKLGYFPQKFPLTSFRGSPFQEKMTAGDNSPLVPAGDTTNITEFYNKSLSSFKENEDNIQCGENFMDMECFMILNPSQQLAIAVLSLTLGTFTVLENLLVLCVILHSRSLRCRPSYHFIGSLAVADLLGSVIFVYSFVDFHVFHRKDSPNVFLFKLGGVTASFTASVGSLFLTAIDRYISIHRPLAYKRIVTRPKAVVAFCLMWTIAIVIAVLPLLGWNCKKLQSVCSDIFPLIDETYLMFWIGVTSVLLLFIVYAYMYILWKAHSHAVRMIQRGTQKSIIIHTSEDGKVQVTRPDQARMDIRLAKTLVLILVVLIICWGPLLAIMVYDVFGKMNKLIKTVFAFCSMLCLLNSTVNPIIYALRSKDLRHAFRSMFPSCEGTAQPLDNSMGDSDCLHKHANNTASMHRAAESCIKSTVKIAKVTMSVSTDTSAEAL
# Outline: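 Mouse brain membranes (10 µg/mL) preincubated 30 min at 30 °C with adenosine deaminase 0.5 U/mL, in Tris buffer with MgCl2, EDTA, NaCl, DTT, 0.1% BSA, 0.1 nM [35S]GTPγS, 30 µM GDP; compounds 60 min at 30 °C. Nonspecific with 30 µM GTPγS. Filtration, scintillation counting. 0.1% DMSO vehicle. Basal subtracted; EC50 and Emax by sigmoid nonlinear regression.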
# T1 sequence (Q8NER1 whole entry): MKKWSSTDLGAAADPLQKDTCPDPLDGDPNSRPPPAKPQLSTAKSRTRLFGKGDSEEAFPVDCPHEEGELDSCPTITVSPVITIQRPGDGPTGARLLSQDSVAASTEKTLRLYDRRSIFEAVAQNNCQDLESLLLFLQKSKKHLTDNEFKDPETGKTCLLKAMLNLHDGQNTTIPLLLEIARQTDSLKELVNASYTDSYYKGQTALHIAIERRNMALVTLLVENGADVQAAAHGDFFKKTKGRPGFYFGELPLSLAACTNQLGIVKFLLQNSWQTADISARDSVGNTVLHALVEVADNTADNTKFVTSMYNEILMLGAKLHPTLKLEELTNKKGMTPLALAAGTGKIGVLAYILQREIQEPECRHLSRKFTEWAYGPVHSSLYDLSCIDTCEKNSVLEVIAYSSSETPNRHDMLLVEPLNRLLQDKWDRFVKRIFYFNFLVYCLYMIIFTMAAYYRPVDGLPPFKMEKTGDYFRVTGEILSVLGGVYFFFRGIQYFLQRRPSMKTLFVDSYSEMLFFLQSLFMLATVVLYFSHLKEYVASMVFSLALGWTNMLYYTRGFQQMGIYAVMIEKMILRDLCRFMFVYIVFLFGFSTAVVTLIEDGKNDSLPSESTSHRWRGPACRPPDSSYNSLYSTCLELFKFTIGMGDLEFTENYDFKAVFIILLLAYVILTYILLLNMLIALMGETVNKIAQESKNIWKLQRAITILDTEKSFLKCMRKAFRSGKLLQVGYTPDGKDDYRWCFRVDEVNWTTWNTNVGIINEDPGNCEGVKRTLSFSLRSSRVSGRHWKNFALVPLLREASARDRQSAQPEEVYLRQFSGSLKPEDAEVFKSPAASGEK
SMILES,pEC50 [1],pKi (Cannabinoid receptor 2),pKi (Cannabinoid receptor 1 [2]),Emax [3] [%],pEC50 (Cannabinoid receptor 1 [4])
CCCCCCCC/C=C\CCCCCCCC(=O)N[C@@H]1C[C@@H]1O [listing 1 of 2 here],6.82,5.69,,,
CCCCCCCCCCCCCCCC(=O)N[C@@H]1C[C@H]1O (racemic),7.40,< 5.00,< 5.00,,
CCCCC/C=C\C/C=C\C/C=C\C/C=C\CCCC(=O)N[C@@H]1C[C@@H]1O [listing 1 of 2 here],6.21,6.70,,,
CCCCCCCCCCCCCCCC(=O)N[C@@H]1C[C@@H]1O (racemic),4.58,< 5.00,< 5.00,,
CCCCC/C=C\C/C=C\C/C=C\C/C=C\CCCC(=O)N[C@@H]1C[C@H]1O (racemic),7.30,6.62,,,
COc1cc(CNC(=O)CCCC/C=C/C(C)C)ccc1O [CAPSAICIN],,< 5.00,,,
CCCCCCCC/C=C\CCCCCCCC(=O)N[C@@H]1C[C@H]1O (racemic),7.22,6.42,,,
CCCCC/C=C\C/C=C\C/C=C\C/C=C\CCCC(=O)N[C@@H]1C[C@@H]1O [listing 2 of 2 here],,,,76.5,
CCCCCCCC/C=C\CCCCCCCC(=O)NCCO [OLEOYLETHANOLAMIDE],5.44,< 5.00,,,
CCCCC/C=C\C/C=C\C/C=C\C/C=C\CCCC(=O)NCCO [ANANDAMIDE],6.70,,,,
CCCCC/C=C\C/C=C\C/C=C\C/C=C\CCCC(=O)N[C@@H]1C[C@H]1O [listing 1 of 2 here],7.64,6.72,,,6.11
CCCCCCCCCCCCCCCC(=O)NCCO [PALMIDROL],< 5.00,< 5.30,< 5.30,,
CCCCCCCC/C=C\CCCCCCCC(=O)N[C@@H]1C[C@@H]1O (racemic),5.43,6.47,,,
CCCCCCCC/C=C\CCCCCCCC(=O)N[C@@H]1C[C@H]1O [listing 1 of 2 here],,,,72.5,
CCCCCCCC/C=C\CCCCCCCC(=O)N[C@@H]1C[C@@H]1O [listing 2 of 2 here],,,,62.5,
CCCCC/C=C\C/C=C\C/C=C\C/C=C\CCCC(=O)N[C@H]1C[C@@H]1O,7.33,6.54,,75.7,5.59
CCCCC/C=C\C/C=C\C/C=C\C/C=C\CCCC(=O)N[C@@H]1C[C@H]1O [listing 2 of 2 here],,,,80.3,
CCCCCCC(C)(C)c1ccc([C@@H]2C[C@H](O)CC[C@H]2CCCO)c(O)c1 [CP-55940],8.00,,,83,
CCCCC/C=C\C/C=C\C/C=C\C/C=C\CCCC(=O)N[C@@H]1C[C@@H]1O (racemic),5.72,6.82,,,
CCCCC/C=C\C/C=C\C/C=C\C/C=C\CCCC(=O)N[C@H]1C[C@H]1O,5.62,6.72,,65.8,
CCCCCCCC/C=C\CCCCCCCC(=O)N[C@@H]1C[C@H]1O [listing 2 of 2 here],7.89,5.36,,,
